Sampled rows, rich in hits. Any-hit rate of the full collection: about 2.6%.
Wnt bcat act – activators of Wnt/beta-catenin signaling | Wnt/beta-catenin reporter cell assay, activator, plate reader | activation, % at 9.35 µM | 300,000 tested, 1.2% active | AID 743398; in the data active means activation above about 30%, passing the limit was not always enough; inconclusive means no clear call, values can overlap the other calls;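 further: 0% = neutral control wells and 100% = positive control wells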
XiGFP reactiv – reactivates the inactive X chromosome in mouse fibroblasts; activation, % at 7.58 µM; AID 743238; 360,000 tested, 0.055% active; XiGFP mouse fibroblasts, % GFP-positive cells imaging, 3 d; cells co-treated with 5-aza-dC sensitizer; scaled so ellipticine positive control = 100%;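 active means mean normalized replicate activation at least 10% and every replicate at or above 10%; inconclusive means only one of the two criteria met; inactive means mean below 10% and not all replicates reach 10%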;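 further: 0% = median of on-plate neutral control wells and 100% = ellipticine 6 µM median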
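assay system = SV40-immortalized XiGFP fibroblast cells, line 68-5-11 | buffer or medium = DMEM plus 5-aza-dC sensitizer | doses = single-point pinned compound dosing | times = 3-day compound exposure, then 15 min fixation at room temperature | benchmarks = positive control ellipticine, 6 µM final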
Vif imaging – inhibitors of HIV Vif | HEK293T cells, Vif self-association by quenched fluorescence, imaging, 24 h | inhibition, % at 7.49 µM | 340,000 tested, 0.35% active | AID 602346; in the data active means inhibition above about 50%, passing the limit was not always enough; inconclusive means no clear call, values can overlap the other calls; inactive means below about 31%
esBAF inh – SWI/SNF esBAF complex inhibition | reporter increase, % at 12.5 µM | AID 602393 | mouse ES cells, Bmi1-luciferase knock-in reporter, 24 h; 100% = twice the neutral-well signal | 350,000 tested, 2% active; in the data active means activation above about 40%; inconclusive means no clear call, values can overlap the other calls;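 further: 0% = median of the plate's neutral control wells and 100% = double that signal; a rise in the Bmi1 reporter signal indicates esBAF inhibition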
MITF act – activators of MITF-driven TRPM1 promoter activity in SK-MEL-5 cells. activation, % at 12.5 µM. SK-MEL-5 TRPM1-promoter luciferase, 24 h; % of positive control, neutral wells = 0. 300,000 tested, 0.75% active. AID 588334;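 active means mean activation of at least 80% with every replicate also reaching 80%; inconclusive means mean reaches 80% but some replicate falls short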;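 further: 0% = neutral control wells and 100% = parthenolide positive control wells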
Active calls of the source: *; i = inactive; u = inconclusive; x = no result shown.

SMILES	Wnt bcat act	XiGFP reactiv	Vif imaging	esBAF inh	MITF act
Fc1ccccc1-c1cc2ncccc2cn1	34*	0	4	30	71
COc1cccc(-c2ccc(C3=CC(=O)CC(C)(C)C3=O)cc2)c1OC	0	0	x	16	x
N#Cc1ccccc1OCC(=O)Nc1ccc2c(c1)OCCCO2	11	0	-2	74*	x
COc1cc(NC(=O)CC(C)C)ccc1NC(=O)c1ccco1	-1	x	-5	23	70
CC(C)c1nnc(NC(=O)c2cc3ccccc3o2)s1	27	0	-8	23	108*
CC(=O)c1ccc(NC(=O)c2cc3ccccc3o2)cc1	39*	0	-2	39	31
Cc1cc(CN(C)C(=O)c2cc(COc3ccc(C)c(C)c3)on2)on1	0	0	-11	u	u
COc1ccc2cc(-c3ccsc3)ncc2c1	41*	0	-5	29	-59
Nc1nc(Nc2ccccc2)nc2ccccc12	41*	x	-2	4	x
C[C@H]1CN([C@@H](C)CO)S(=O)(=O)c2ccc(-c3cncnc3)cc2O[C@@H]1CN(C)C(=O)C1CC1	x	0	x	-3	x
CC1=C/C(=C\c2ccc(Br)o2)C(=O)O1	-4	0	2	x	-5
O=C(Nc1ccc(F)cc1)N1C[C@@H]2[C@H](c3ccccc31)[C@@H](CO)N2C(=O)c1ccccc1F	x	0	x	1	x
Cc1ccc(-n2c(C)nn(CCOc3ccccc3)c2=O)cc1	19	0	-1	45*	65
COc1ccc(NC(=O)CN(C)S(=O)(=O)c2cccs2)cc1	-3	x	4	49*	12
C[C@@H]1CN([C@@H](C)CO)C(=O)c2cc(NC(=O)Nc3cccc4ccccc34)ccc2O[C@H]1CN(C)Cc1ccc(C(F)(F)F)cc1	x	-1	x	-2	x
CC(C)NC(=O)N(C)C[C@H]1Oc2ccc(NC(=O)CCC(F)(F)F)cc2C(=O)N([C@H](C)CO)C[C@H]1C	x	-1	x	3	x
Clc1ccc(SCc2nc3ccccc3[nH]2)cc1	x	x	-14	36	119*
CC(=O)Nc1ccc2nc(-c3ccccn3)[nH]c2c1	36*	x	x	33	44
COc1cc(OC)cc(C(=O)Nc2cccc(-c3ccc(N4CCOCC4)nn3)c2)c1	20	1	-11	33	101*
O=C(C[C@@H]1C=C[C@H](NC(=O)CC2CC2)[C@H](CO)O1)NCc1ccccc1	x	0	x	x	x
CCOC(=O)C1CCCN(C(=O)c2ccc3nc(-c4cccc(OC)c4)oc3c2)C1 (stereo not drawn)	17	0	-2	48*	26
Cc1ccccc1S(=O)(=O)NCC[C@@H]1CC[C@H](NC(=O)Nc2cccc(F)c2)[C@H](CO)O1	x	0	x	-3	x
COc1ccc2cc(C3=CCCCC3)ncc2c1	42*	0	-6	8	31
CCCNC(=O)N(C)C[C@H]1Oc2ncc(C#CC3(O)CCCC3)cc2C(=O)N([C@@H](C)CO)C[C@@H]1C	x	0	x	1	x
Cc1ccc(-c2csc(N/N=C/c3ccco3)n2)c(C)c1	x	1	-10	69*	44
SMILES	Wnt bcat act	XiGFP reactiv	Vif imaging	esBAF inh	MITF act
N#C/C(C(=O)NCc1ccco1)=C1/SC(Cc2ccc(Cl)cc2)C(=O)N1c1ccccc1 (stereo not drawn)	1	x	10	-1	x
Cc1ccc(NCc2ccccc2F)cc1	x	1	-7	x	-8
CC(=O)Nc1ccc(C(=O)COC(=O)c2ccco2)c(F)c1	-3	0	5	44*	18
COc1ccc(S(=O)(=O)N(C)C[C@@H]2Oc3ccc(NC(=O)Nc4cccc5ccccc45)cc3CC(=O)N([C@H](C)CO)C[C@@H]2C)cc1	x	0	x	1	x
O=C(c1ccccc1Cl)N1CCN(S(=O)(=O)c2cccs2)CC1	0	0	-1	-5	0
O=C(CCCOc1ccc(Br)cc1)NNC(=O)c1ccncc1	0	0	67*	x	14
CSc1nc2ccc(NC(=O)c3ccco3)cc2s1	x	0	-7	x	88*
CCN(CC)CC(=O)NC1CC(C)(C)Cc2c1cnn2-c1ccc(F)cc1 (stereo not drawn)	9	0	-5	0	-5
COc1ccc(-c2nc(C#N)c(NCCc3ccccc3)o2)cc1	19	x	1	x	66
C#CCN1C(=O)S/C(=C\c2ccc(-c3ccc(Cl)c(C(=O)O)c3)o2)C1=O	31*	0	12	38	27
Cn1cc(-c2coc3c(C(=O)Nc4ccccc4)cccc23)cn1	4	0	-5	8	x
O=[N+]([O-])c1ccc(Cl)c(NC(=S)N2CCCC2)c1	3	0	19	52*	33
O=C(COC(=O)/C=C/C(=O)OCC(=O)Nc1ccccc1F)Nc1ccccc1F	5	0	79*	x	-13
CN(C)c1ccc(C(=O)/C=C/c2ccc(Br)cc2)cc1	29	0	-3	20	33
O=C(C=Cc1ccc2c(c1)OCO2)C=Cc1ccc2c(c1)OCO2	0	0	2	x	x
Cc1ccc(S(=O)(=O)Nc2cccc(-c3ccc(N4CCCCCC4)nn3)c2)cc1	20	0	-1	67*	u
CO[C@@H]1CN(C)C(=O)c2ccc(NC(=O)C3CC3)cc2OC[C@H](C)N(CC2CCCC2)C[C@H]1C	x	0	x	-1	x
COc1cccc(NC(=O)NCCC2=CCCCC2)c1	10	0	-6	u	60
Oc1ccc(Nc2nc(-c3ccc(O)cc3)cs2)cc1	x	x	-13	x	15
CCN(CC)C1Oc2cc3c(cc2C(c2cc(OC)c(OC)c(OC)c2)C1C)OCO3 (stereo not drawn)	-4	1	55*	-16	-37
CCc1ccc2c(c1)C(=O)c1ccccc1C2=O	74*	1	-4	x	35
O=C(/C=C/c1ccccc1Cl)Nc1ccccc1	45*	0	-9	x	x
CC[C@@H]1CC=CC[C@@H](C)Oc2ccccc2C(=O)N(C)[C@H](Cc2ccccc2)C(=O)N1 (mixture of isomers)	x	0	x	x	x
O=C(CSc1ccsc1[N+](=O)[O-])NCc1ccco1	33*	0	5	x	-5
Cc1cc(C(=O)Nc2cc(C(C)(C)C)on2)c(C)o1	42*	0	1	63*	89*
SMILES	Wnt bcat act	XiGFP reactiv	Vif imaging	esBAF inh	MITF act
COc1cccc(CNC(=O)C[C@@H]2CC[C@H](NS(=O)(=O)c3ccccc3OC)[C@@H](CO)O2)c1	x	1	x	-5	x
COc1ccc(S(=O)(=O)Nc2cccc3c2O[C@H](CN(C)Cc2ccncc2)[C@H](C)CN([C@H](C)CO)C3=O)cc1	x	0	x	10	x
CCc1ccc(NC(=O)c2cc(-c3ccco3)on2)cc1	x	x	x	66*	101*
COC(=O)C[C@H]1CC[C@H](NC(=O)Nc2ccc(C(F)(F)F)cc2)[C@@H](CO)O1	x	0	x	3	x
COc1ccc2c3c([nH]c2c1)[C@H](CO)N(Cc1nccs1)CC31CCN(Cc2nccs2)CC1	x	0	x	x	x
COc1ccc(CNC(=O)Nc2cccs2)cc1OC	x	x	56*	-6	0
CCOc1cc(/C=N/Nc2ncnc(Cl)c2N)ccc1O	x	0	-6	57*	51
COc1ccc(-c2cc(C(=O)N3CCCC3)no2)cc1OC	20	0	11	67*	36
C[C@@H]1CN([C@H](C)CO)C(=O)c2ccccc2-c2ccccc2CO[C@@H]1CN(C)S(=O)(=O)c1ccc(C#N)cc1	x	0	x	1	x
Nc1c(-c2ccc(Cl)cc2)cnc2c(-c3ccccc3)cnn12	36*	0	1	25	75

Compound activity from PubChem.
